Consider 37 sequences from the array DNA melting data of Ke et al. (doi:10.1101/2024.01.08.574731).

The nature of series [1]: folding enthalpy; higher = less favourable; fluorescence melt of hairpins on a sequencing array, two-state fit. The following applies: sodium 0.088 M. In short, it runs like this:
(§1)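 Hairpins were imaged by Cy3 fluorescence on a sequenced MiSeq flow cell with annealed Cy3 and quencher oligos, in 50 mM Na-HEPES pH 8.0, 25 mM NaCl, in 2.5 °C steps up to 60 °C. Bootstrapped two-state fits of normalised signals gave melting temperature and folding enthalpy. Four replicates were combined by inverse variance, and fitted temperatures were raised by 9.35 °C to match UV melts.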

The nature of series [2]: melting temperature; fluorescence melt of hairpins on a sequencing array, two-state fit, raised by 9.35 °C to match UV melts. The conditions noted are these: sodium 0.088 M. An outline of the steps: as §1

As to CGTAACGGAAACGTGACG (((.(((....))).))), the folding enthalpy in series [1] is -197 kJ/mol. Also, the Tm in series [2] is 49.6 °C.
Turning to CGTAATCGGAAACGAACG (((..(((....)))))), the folding enthalpy in series [1] was -32.4 kJ/mol. The Tm in series [2] was found to be 20.9 °C.
The corresponding values for CGTACGGAAACGTAACG ((((((....))).))) are -120 kJ/mol and 45.3 °C.
The corresponding values for CGTACGGAAACGTCAACG ((((((....)))..))) are -56.4 kJ/mol and 32.2 °C.
The corresponding values for CGTACGGAAACGTTTACG ((((((....)))..))) are -67 kJ/mol and 37.3 °C.
On to CGTAGCGGAAACGCCACG (((.(((....))).))), for which the folding enthalpy in series [1] is -134 kJ/mol. The Tm in series [2] is 46.9 °C.
For CGTATGAAAATACG (((((....))))), in that order: -101 kJ/mol and 47.4 °C.
For CGTCACCGGAAACGGACG (((..(((....)))))), in that order: -90.6 kJ/mol and 36.4 °C.
For the sequence CGTCCACGGAAACGTACG (((..(((....)))))), the folding enthalpy in series [1] was -65.8 kJ/mol. Moreover, the Tm in series [2] came out at 28.5 °C.
CGTCCGGAAACGGATACG ((((((....)))..))): the folding enthalpy in series [1] is -75.7 kJ/mol. Further, in series [2], the Tm is 40 °C.
For CGTCCGGAAACGGGCACG ((((((....)))..))), in that order: -51.8 kJ/mol and 38.9 °C.
As to CGTCCGGAAACGGGTACG ((((((....)))..))), in series [1], the folding enthalpy was -105 kJ/mol. For the same sequence, the Tm in series [2] was determined as 42.4 °C.
The corresponding values for CGTCCGGAAACGGTAACG ((((((....)))..))) are -105 kJ/mol and 37.8 °C.
Take CGTCGACGGAAACGTACG (((..(((....)))))): the folding enthalpy in series [1] was -84.6 kJ/mol. For the same sequence, in series [2], the Tm was 38.1 °C.
The corresponding values for CGTGCGGAAACGCCACG ((((((....))).))) are -106 kJ/mol and 53.8 °C.
The corresponding values for CGTGCGGAAACGCCTACG ((((((....)))..))) are -63.9 kJ/mol and 39.1 °C.
Turning to CGTGCGGAAACGCTTACG ((((((....)))..))), the folding enthalpy in series [1] was -94.8 kJ/mol. For the same sequence, the Tm in series [2] turned out to be 38.4 °C.
For CGTGGACGGAAACGTACG (((..(((....)))))), in that order: -85 kJ/mol and 36.6 °C.
For CGTGGCGGAAACGCACG (((.(((....)))))), in that order: -111 kJ/mol and 53.7 °C.
The corresponding values for CGTGTCGGAAACGAAACG (((.(((....))).))) are -149 kJ/mol and 47.1 °C.
With CGTGTCGGAAACGAACG (((.(((....)))))), in series [1], the folding enthalpy is -102 kJ/mol. In addition, the Tm in series [2] was 37.7 °C.
With CGTGTTCGGAAACGAACG (((..(((....)))))), the folding enthalpy in series [1] is -34.5 kJ/mol. For the same sequence, the Tm in series [2] is 42.1 °C.
Take CGTTAGCGGAAACGCACG (((..(((....)))))): in series [1], the folding enthalpy was -75.6 kJ/mol. Also, in series [2], the Tm amounted to 39.8 °C.
CGTTCACGGAAACGTACG (((..(((....)))))): in series [1], the folding enthalpy was -63.4 kJ/mol. Further, the Tm in series [2] is 39 °C.
The corresponding values for CGTTCGGAAACGAAAACG ((((((....)))..))) are -104 kJ/mol and 34.9 °C.
Consider CGTTCGGAAACGAAGACG ((((((....)))..))), for which the folding enthalpy in series [1] was -110 kJ/mol. Moreover, the Tm in series [2] was 34.9 °C.
For CGTTCGGAAACGACCACG ((((((....)))..))), in that order: -37.2 kJ/mol and 27.3 °C.
The corresponding values for CGTTCGGAAACGAGAACG ((((((....)))..))) are -117 kJ/mol and 41.2 °C.
Consider CGTTCGGAAACGAGGACG ((((((....)))..))), for which the folding enthalpy in series [1] was -59.1 kJ/mol. Besides, the Tm in series [2] came to 34.7 °C.
The corresponding values for CGTTGCGGAAACGCGACG (((.(((....))).))) are -128 kJ/mol and 67.4 °C.
For CGTTGGCGGAAACGCACG (((..(((....)))))), in that order: -61.1 kJ/mol and 41.1 °C.
For CGTTTCGGAAACGACACG (((.(((....))).))), in that order: -124 kJ/mol and 44.8 °C.
On to CGTTTGCGGAAACGCACG (((..(((....)))))), for which, in series [1], the folding enthalpy was -43.6 kJ/mol. For the same sequence, the Tm in series [2] amounted to 39.8 °C.
As for CTAGCGAAAGCTAG (((((....))))), the folding enthalpy in series [1] was -79.7 kJ/mol. Also, in series [2], the Tm was determined as 63.2 °C.
For CTCGAGAAATCGAG (((((....))))), in that order: -88.5 kJ/mol and 47.9 °C.
Regarding CTCGTGAAAACGAG (((((....))))), the folding enthalpy in series [1] was -89.6 kJ/mol. Also, the Tm in series [2] was determined as 53.5 °C.
For CTCTGGAAACAGAG (((((....))))), in that order: -83.4 kJ/mol and 46.4 °C.
